iPSC survival up = hiPSC single-cell survival enhancement | survival enhancement, % at 20 µM | ATPlite luminescence; 100% = ROCK inhibitor wells, 0% = DMSO | 360,000 compounds, 0.044% hits; in the data active means survival enhancement above about 18%;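 further: cells exposed to compounds for 16 hours before the ATP read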
beta cell repl = induces beta-cell replication in MIN6 cells | 330,000 compounds, 0.29% hits | MIN6 cells proliferation, ATPlite luminescence, 48 h; cells starved in 0.2% serum; 100% = growth in 10% serum | proliferation, % at 10 µM;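 active means compounds whose signal lies at least 3.5 SD above the mean of all wells on their plate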
MPTP inh = blocks calcium-induced mitochondrial swelling. inhibition, % at 10 µM. 360,000 compounds, 1.4% hits. isolated mouse mitochondria, Ca2+ swelling absorbance, 30 min;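 active means inhibition of 50% or more, scaled per plate between neutral and stimulator controls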
Exocytosis inh = blocks lytic granule exocytosis; TALL-104 LAMP-1 surface exposure, flow cytometry; cells stimulated with thapsigargin and PMA; inhibition, % at 10 µM; 360,000 compounds, 0.66% hits; AID 651702;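 active means inhibition above about 55%, limit read from the data; inconclusive means no clear call, values can overlap the other calls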
Apaf1 inhib = inhibitors of human Apaf-1 apoptosome. O14727. reconstituted apoptosome caspase-3 activity, DEVD-Rh110 fluorescence. inhibition, % at 20 µM. 330,000 compounds, 0.71% hits. AID 489030; active means inhibition of at least 40% at 20 µM
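detection = Rh110 fluorescence intensity | test system = biochemical Apaf-1 apoptosome reconstitution | also added = cytochrome c and DEVD-Rh110 substrate | schedule = 30 min plus 50 min, RT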
UBC13 inh = human UBC13 polyubiquitination inhibition. inhibition, % at 20 µM. P61088. UBC13 polyubiquitin chain formation, TR-FRET. 330,000 compounds, 0.47% hits; in the data active means inhibition above about 45%, passing the limit was not always enough; inconclusive means no clear call, values can overlap the other calls
Exocytosis CP01 = lytic granule exocytosis inhibition. shares compounds with Exocytosis inh. TALL-104 cells, LAMP-1 externalization, flow cytometry; stimulated with PMA plus thapsigargin. inhibition, % at 10 µM. 1,500 compounds, 11% hits. AID 651954; in the data active means inhibition above about 60%
Hits are given with their value; n = inactive; u = inconclusive; x = not tested or not shown. Sampled rows, rich in hits. Any-hit rate of the full collection: about 3%.

SMILES	iPSC survival up	beta cell repl	MPTP inh	Exocytosis inh	Apaf1 inhib	UBC13 inh	Exocytosis CP01
CCC(C)NC(=O)CSc1ccc(S(=O)(=O)N(C)C2CCCCC2)cn1 (stereo not drawn)	n	n	n	n	n	n	x
Cc1[nH]n(-c2ccc([N+](=O)[O-])cc2)c(=O)c1C=NCC1CCCO1 (stereo not drawn)	n	n	n	n	n	n	x
COCCCNC(=S)N1CCN(c2nc(C)nc3sc4c(c23)CCCC4)CC1	n	n	n	66	n	n	n
Cc1c(C(=O)NCc2ccccc2C(F)(F)F)sc(=O)n1Cc1cccc(C(F)(F)F)c1	n	x	n	n	x	x	x
Cc1ccc(NC(=O)Cn2ncn3c(cc4ccccc43)c2=O)cc1F	n	n	n	106.0	n	n	n
CCCS(=O)(=O)Nc1ccc(Nc2c3ccccc3nc3ccccc23)c(OC)c1	n	x	n	78	x	x	89
O=C(COC(=O)c1ccco1)NC1CCCC1	n	n	n	71.6	n	n	n
Cc1ccc(S(=O)(=O)N2CCN(C(=O)c3ccc(Br)o3)CC2)c(C)c1	n	n	n	n	n	n	x
COc1ccc(NC(=O)C[C@H]2C(=O)N(C3CCCCC3)C[C@@H]2CSC)cc1	n	x	n	n	x	x	x
C=CCNC(=S)Nc1ccc2nsnc2c1	n	n	n	n	n	n	x
Oc1c(C=C2N=c3ccccc3=N2)sc(=S)n1-c1ccc(F)cc1	n	n	n	n	n	n	x
CCc1ccc(CN2CCC(Oc3cc(C(=O)NC4CC4)ccc3OC)CC2)cc1	n	x	n	n	x	x	x
CCOc1ccc(S(=O)(=O)N2CCCC(C(=O)Nc3cccc(C)c3)C2)cc1 (stereo not drawn)	n	n	n	63.4	n	n	n
O=C(Nc1cc(C(F)(F)F)ccc1Cl)C(Sc1ccccn1)c1ccccc1 (stereo not drawn)	n	n	n	104.3	n	n	n
CSc1ccc(CN2CCCC(N3CCN(c4ccccc4)CC3)C2)cc1 (stereo not drawn)	n	n	n	67.4	n	n	n
CCOc1ccc(N(CC(=O)NCCSc2ccccn2)S(=O)(=O)c2ccc(Cl)cc2)cc1	n	n	n	57	n	n	n
COc1ccc(Br)cc1CN(C)C(=O)Cc1ccc(OC)c(S(=O)(=O)N2CCOCC2)c1	n	n	n	n	n	n	x
Cc1cc(NC(=O)CCN2CCN(C/C=C/c3ccccc3)CC2)ccc1Br	n	n	n	60	n	n	n
CCCCNC(=O)c1ccc(/C=C2\Oc3ccccc3N(C)C2=O)cc1	n	n	n	n	n	n	x
O=C(CNC(=O)N1CC(=O)Nc2ccccc21)Nc1nccs1	n	n	n	n	n	n	x
CC(=O)CCc1oc2c([N+](=O)[O-])cccc2c1-c1ccc(C)o1	n	n	n	72	n	n	n
CCOc1cc(C(=O)Nc2ccc3c(c2)OCO3)ccc1OCCOc1ccccc1Cl	n	n	n	n	n	n	x
COc1ccc(CNCC(O)(c2ccc(F)cc2)c2ccc(F)cc2)cc1OC	n	n	n	n	n	n	x
CN(C)CC(O)COC(c1ccc(Cl)cc1)c1ccc(Cl)cc1 (stereo not drawn)	n	n	n	66	n	n	n
COc1ccccc1/C=C/c1onc(C)c1S(=O)(=O)N1CCC(C(=O)NC2CCCCCC2)CC1	n	n	n	70	n	n	n
SMILES	iPSC survival up	beta cell repl	MPTP inh	Exocytosis inh	Apaf1 inhib	UBC13 inh	Exocytosis CP01
CCOC(=O)c1c(-c2ccc(C)o2)csc1NC(=O)CN1CCCCC1	n	n	n	n	n	n	x
COc1ccc(N(CC(=O)NCCOc2ccccc2)S(=O)(=O)c2ccc(C)cc2)cc1	n	n	n	78	n	n	n
COc1ccc(N(CC(=O)NCC(C)C)S(=O)(=O)c2ccccc2)cc1	n	n	n	n	n	n	x
CCOc1ccccc1NC(=O)c1cc(S(=O)(=O)NCc2ccco2)ccc1F	n	n	n	104	n	n	n
Cc1cc(C)cc(NC(=O)CSc2nc3nc(C)cc(C)n3n2)c1	n	n	n	n	n	n	x
O=C(c1cccc(S(=O)(=O)N2CCCC2)c1)N1CCOCC1	n	n	n	n	n	n	x
CCOC(=O)N1CCN(C(=O)CSc2ccc3nnc(-c4cccnc4)n3n2)CC1	n	n	n	87	n	n	n
CC(=O)Nc1ccc(S(=O)(=O)N2CCN(C(=O)c3ncoc3-c3ccccc3)CC2)cc1	n	n	n	n	n	n	x
CCOC(=O)c1c(CSc2ccccc2)n(C)c2ccc(O)c(CN3CCN(C)CC3)c12	n	n	n	59	n	n	n
CCOC(=O)C1(CCOc2ccccc2)CCN(C(=O)CCSC)CC1	n	x	n	n	x	x	x
O=C1Nc2ccccc2C(=O)N(C2CCCC2)C1C(=O)NC1CC1 (stereo not drawn)	x	x	n	n	x	x	x
O=C(Nc1ccc2nc(-c3cccs3)c(-c3cccs3)nc2c1)N1CCOCC1	n	n	n	100.9	n	n	99.3
COc1ccc(NC(=O)CN(c2ccc(OC)c(Cl)c2)S(=O)(=O)c2ccccc2)cc1	n	n	n	56	n	n	n
Cc1sc2ncnc(N3CCN(Cc4ccccc4)CC3)c2c1-c1ccc(F)cc1	n	n	n	65	n	n	n
CC1=C(C)CS(=O)N(S(=O)(=O)c2ccc(Cl)cc2)C1 (stereo not drawn)	n	n	n	64	n	n	94
COc1ccc(-c2csc3ncnc(N4CCN(c5ccccc5OC)CC4)c23)cc1	n	n	n	88	n	n	n
COc1ccc2nc(N(CCN(C)C)C(=O)c3ccc4ncsc4c3)sc2c1	n	x	n	75.1	x	x	n
CC1(C(=O)NS(=O)(=O)c2ccc(Cl)cc2)CCN1C(=O)c1ccccc1 (stereo not drawn)	n	x	n	n	x	x	x
CCc1nnc(NC(=O)C2CCCN(c3nc4ccccc4s3)C2)s1 (stereo not drawn)	n	n	n	n	n	n	x
Fc1ccc(CN2CCN(c3ncnc4scc(-c5ccccc5)c34)CC2)cc1	n	n	n	74	n	n	n
COc1ccc(CC(=O)NCC2CCCN(Cc3ccc(F)c(OC)c3)C2)cc1 (stereo not drawn)	n	n	n	59.1	n	n	n
COc1cc(CN2CCCC(N3CCN(c4ccc(F)cc4)CC3)C2)ccc1F (stereo not drawn)	n	n	n	61.2	n	n	n
Cc1csc(-c2cc(C(=O)NCc3ccc(F)cc3)n[nH]2)c1	n	x	n	n	x	x	x
COc1cc([N+](=O)[O-])ccc1NC(=O)COC(=O)CCS(=O)(=O)c1ccc(C)cc1	n	n	n	n	n	n	x
